A selection: hits, their analogues and other compounds. The true share with any hit is near 3.9%.
CRFR2-BP ag: agonists of human CRF-binding protein/CRF-R2 receptor complex. activation, % at 13.2 µM. HEK293 CRF-R2/CRF-BP, calcium dye fluorescence (FLIPR); percent of saturating CRF peptide response. 350,000 tested, 0.46% active;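 active = activation of at least 50%, plus an integration ratio under a set limit after plate pattern correction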;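 also: plate controls were neutral control wells without compound for no effect and CRF at EC100 for full effect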
TAAR1 antagonist: antagonists of human TAAR1. CHO RD-HGA16 TAAR1, Fluo-8 calcium fluorescence, antagonist. inhibition, % at 3 µM. Q96RJ0. 360,000 tested, 1.5% active;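 active = inhibition above a per-plate cutoff, the mean inhibition of test compounds on that plate plus 3 SD, cut at about 49% in these data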;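 also: 0% = DMSO plus EC80 beta-PEA response and 100% = DMSO alone without agonist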
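System: CHO RD-HGA16 cells bearing hTAAR1. Reagent: EC80 β-phenethylamine stimulus. Schedule: seeding 17-24 h prior, 75-min 37 °C, 30-min RT dye loading. Signal: Fluo-8 intracellular calcium dye fluorescence, real-time kinetic reads. Read-out: % inhibition from peak post-agonist over basal fluorescence ratio. Benchmarks: vehicle wells and EC80 agonist wells. Replicates: n of 1.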
TMEM16A inh: mouse TMEM16A channel inhibition, primary screen; Q8BHY3; normalized B-score (activity score, 25-100; higher = stronger inhibition) at 10 µM; 310,000 tested, 1.2% active; HEK293 TMEM16A/YFP iodide influx fluorescence, ionomycin; AID 588511;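 active = ratio plate-corrected score three or more library SD toward inhibition, starting fluorescence score within five deviations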;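 also: score derived from kinetic fluorescence span divided by baseline fluorescence per well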
CRFBP-R2 block: CRF-BP/CRF-R2 complex antagonism | 350,000 tested, 0.59% active | HEK293 CRF-R2/CRF-BP, CRF-induced calcium fluorescence | AID 588475 | inhibition, % at 11.8 µM;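 active = inhibition of the ligand-induced calcium signal above about 50% at the single tested concentration, limit read from the data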
TAAR1 ag: agonists of human TAAR1; activation, % at 3 µM; CHO RD-HGA16 TAAR1, Fluo-8 calcium fluorescence; vehicle wells 0%, saturating PEA agonist 100%; AID 624467; 360,000 tested, 0.99% active;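 active = activation above the mean activation of all test compounds in the run plus 3 SD, cut at about 38% in these data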
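Benchmarks: low control DMSO, high control PEA (EC100); System: CHO RD-HGA16 cells carrying human TAAR1 plus Gα16; Detection: Fluo-8 fluorescence, 5 s baseline then 140 s kinetic read; Schedule: 17-24 h plating, Fluo-8 75 min 37 °C, 30 min RT; Read-out basis: % activation from peak over basal fluorescence ratio, DMSO-to-PEA scaled.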
TMEM16A act: activates or potentiates the mouse TMEM16A chloride channel; Q8BHY3; 340,000 tested, 0.3% active; HEK293 TMEM16A/YFP-H148Q/I152L, iodide quench fluorescence; active compounds read low; AID 623877; B-score at 10 µM;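 active = fluorescence-ratio B-score plate-corrected deviation score at least 3 library SD below zero, with starting fluorescence score within 5 deviations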;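 also: channel opened by trigger with iodide after compound preincubation; score built on the fluorescence ratio of max minus min over baseline; more negative score means more quench and so TMEM16A activation or potentiation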
Numbers without * were called inactive; i = inactive; nt = no result given.

SMILES | CRFR2-BP ag | TAAR1 antagonist | TMEM16A inh | CRFBP-R2 block | TAAR1 ag | TMEM16A act
Cc1cccc2cc(C(c3nnnn3CC3CCCO3)N3CCc4ccccc4C3)c(=O)[nH]c12 (configuration not stated) | -1 | nt | i | -10 | nt | nt
COc1ccc(C2=NS(=O)(=O)N(C)C(C(=O)NCc3ccccc3)=C2)cc1OC | -1 | 8 | i | -8 | 3 | i
CCc1cc(-c2nnn(CCC3COCCO3)c2CC)cc(CC)c1-c1cn(CCc2c[nH]c3ccccc23)nn1 (configuration not stated) | 1 | 9 | nt | -5 | 1 | nt
N#Cc1ccccc1OCC(=O)OCC(=O)NC1CCCC1 | -1 | -6 | nt | 14 | 10 | i
COc1ccccc1CNC(=O)CCc1nnc2ccc(NCCCN3CCCC3=O)nn12 | 1 | -35 | i | 99* | 6 | i
O=C(NNc1ccc([N+](=O)[O-])cn1)Nc1ccc(N=Nc2ccccc2)cc1 | 0 | 16 | nt | -16 | 45* | i
CNC(=O)c1c(NC(=O)c2ccc(S(=O)(=O)N(C)c3ccccc3)cc2)sc2c1CCN(C(C)C)C2 | 160* | 42 | i | -122 | 16 | nt
COc1cc(C(=O)NCc2ccco2)cc(OC)c1OC | 1 | 18 | i | -8 | 2 | -24*
c1ccc(CCN2CCN(c3ncnc4c3cnn4-c3ccccc3)CC2)cc1 | 3 | 32 | i | -10 | 41* | i
CCOc1cc(/C=C2\SC(=S)N(Nc3ccccc3)C2=O)ccc1O | 14 | 60* | i | -7 | 51* | i
O=C1c2[nH]c3ccccc3c2CC1N1C(=O)c2ccccc2C1=O (configuration not stated) | -3 | 52* | nt | -10 | 21 | nt
Cc1nc2ccccc2n2c(O)c(CC(=O)O)cc12 | 89* | 0 | i | -62 | 22 | i
Cc1ccc(C(=O)C(C)OC(=O)CN2C(=O)NC3(CCCC3)C2=O)cc1C (configuration not stated) | 0 | -14 | i | 11 | 5 | i
CCCc1c(-c2ccccc2OC)ncn1CCc1ccccc1OC | nt | 21 | nt | nt | 32 | nt
O=C(O)CCCC(=O)Nc1nc(-c2ccccc2)cs1 | 1 | 4 | i | -10 | 12 | i
CC(C)(C)OC(=O)C[C@@H]1C/C=C\C[C@@H](CC(=O)N(CCO)Cc2ccccc2)C(=O)N[C@@H](c2ccccc2)COC1=O | -5 | 49* | nt | 3 | 15 | i
CCOc1ncccc1C(=O)Nc1nnc(C2CC2)s1 | 0 | 5 | i | -6 | 3 | i
Cc1ccc(-n2ncc3c(N4CCCC4)ncnc32)c(C)c1 | -1 | 9 | i | 20 | 4 | i
Oc1cc2c(cc1O)C1c3ccc(O)c(O)c3OCC1(O)C2 (configuration not stated) | -1 | 5 | i | 0 | 1 | -12*
COc1cc(C)ccc1OCCOCCOc1c(C)cc(C)cc1Br | -2 | -6 | 100* | 40 | 7 | i
CC(C)S(=O)(=O)C1=NSC2=NC(=O)/C(=C\c3ccc(-c4ccccc4)o3)C(=N)N21 | 8 | -8 | 25* | 18 | 2 | i
COCCNc1nc2c(c(=O)n(Cc3ccccc3F)c(=O)n2C)n1C | 0 | -15 | i | 5 | 1 | i
COc1cccc(-c2cc(C(F)(F)F)c3c(N)c(C#N)sc3n2)c1 | nt | nt | i | nt | nt | nt
CCOc1ccc(Cl)cc1-c1cc(C(=O)Nc2ccc(C(C)C)cc2)[nH]n1 | nt | -36 | nt | nt | -1 | nt
CN1/C(=C\C=C(/C#N)C(=O)Nc2ccccc2F)C(C)(C)c2ccccc21 | 257* | 14 | i | -193 | 18 | i
